Laboratory results reported in PubChem BioAssay AID504414 (Broad Institute, 2011).
Among all 330,000 compounds or so, about 55 (0.02%) were called active.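 How the source made its calls: active means highest replicate inhibition of at least 40%; inactive means the rest.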 For the sample, actives were picked, then their nearest neighbours and some compounds at random.

Each molecule was assayed against Golgi-associated PDZ and coiled-coil motif-containing protein (Homo sapiens) (UniProt Q9HD26) (assay: disruption of CAL PDZ-reporter peptide interaction – biochemical, fluorescence polarization, Cer-tagged CAL PDZ, HTS, primary screen (AID 504414;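 further: plate controls were DMSO neutral control wells for no effect and unlabeled competitor peptide control wells for full effect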)). Details: purified CAL PDZ, TMR-peptide fluorescence polarization, 1 h; at 20 µM; active compounds read high.
Procedure, shortened: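 Assay system – tagged CAL PDZ protein CerCALP, purified · Timing – 1 h at RT · Compound – single point, 20 µM · Measured by – fluorescence polarization from S- and P-plane intensities, G-factor corrected · Evaluation – inhibition from polarization loss · Probe or stimulus – TMR reporter peptide T*-PRC34 · Buffer or medium – pH 7.4 phosphate-saline buffer, reducing agent, detergent, IgG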

SMILES | inhibition
COc1ccc(/C=C/C(=O)NC(=S)N2CCCC(C(N)=O)C2)cc1 (stereo unspecified) | -0.891% (inactive)
COc1cc(NC(=O)c2ccc3c(c2)OCO3)ccc1NC(=O)c1cccs1 | -2.17% (inactive)
O=C(COc1coc(CN2CCN(c3ccccc3)CC2)cc1=O)N1CCc2ccccc21 | -0.986% (inactive)
O=C(O)CCC(=O)Nc1ccc(OCC2CCCO2)cc1 (stereo unspecified) | -0.764% (inactive)
CCCCc1nnc(NC(=O)CSc2nc(N)cc(=O)[nH]2)s1 | 0.237% (inactive)
COC(=O)c1cc(NC2c3ccccc3C(=O)N2c2ccc(Cl)cn2)cc(C(=O)OC)c1 (stereo unspecified) | 1.56% (inactive)
COc1ccc(-c2c(C)nn3c(N4CCC(C(=O)N5CCCCC5)CC4)cc(C)nc23)cc1OC | 0.851% (inactive)
COc1ccc(N2CCN(C(=O)c3ccc(N4CCCCS4(=O)=O)cc3)CC2)cc1 | -1.77% (inactive)
CCOc1ccc2sc(NS(=O)(=O)c3ccc(N)cc3)nc2c1 | -2.52% (inactive)
CC(C)NC(=O)Nc1cccc2c1O[C@H](CN(C)S(=O)(=O)c1cccs1)[C@@H](C)CN([C@H](C)CO)C2=O | -1.8% (inactive)
O=C(NCCCN1CCCC1=O)c1cccc(S(=O)(=O)NCc2ccccc2)c1 | -2.23% (inactive)
S=c1[nH]cc(-c2ccc(Cl)cc2)n1-c1ccccc1 | -1.13% (inactive)
Cc1nc(CN(C)C(=O)CC2C(=O)NCCN2Cc2ccc(F)cc2)cs1 (stereo unspecified) | -1.72% (inactive)
Cc1ccc(NC(=O)CN2C(=O)NC(C)(c3ccc(Cl)cc3)C2=O)c(Br)c1 (stereo unspecified) | -4.23% (inactive)
CCN(CC)c1ccc(NC(=O)CCc2nnc3ccc(N4CCCCC4)nn23)c(C)c1 | 0.659% (inactive)
O=C(/C=C/c1ccccc1[N+](=O)[O-])OCC(=O)N1CCCC1 | -0.608% (inactive)
CN(C)S(=O)(=O)Oc1ccccc1C(=O)Nc1ccccc1Cl | -2.53% (inactive)
Clc1c(OCCCn2ccnc2)ccc2ccccc12 | -0.854% (inactive)
Cc1cccc(-n2nc3c(c2NC(=O)c2cc4ccccc4o2)CS(=O)(=O)C3)c1 | -2.7% (inactive)
Cc1cccc(NC(=O)CSc2nnc(CCNC(=O)OC(C)(C)C)o2)c1C | 0.572% (inactive)
COc1cc(-c2nc(S(=O)(=O)c3ccc(Cl)cc3)c(N(C)C)o2)cc(OC)c1OC | -0.274% (inactive)
Cc1ccc(N(CC(=O)NC2CCCCC2)C(=O)CCCC(=O)Nc2ccccn2)c(C)c1 | 0.671% (inactive)
CC(C)(C)C(=O)Nc1ccc(-c2cn3cccnc3n2)cc1 | -1.11% (inactive)

SMILES | inhibition
CCCOP(=O)(c1ccc(N(C)C)cc1)C(O)c1cc(OC)c(OC)c(OC)c1 (stereo unspecified) | -2.28% (inactive)
O=C(NCc1ccc2c(c1)OCO2)c1cc([N+](=O)[O-])ccc1N1CCOCC1 | -1.53% (inactive)
COCCNC(=O)/C(C#N)=C/c1nc(N(C)C)n(-c2ccc(F)cc2)c1Cl | -6.48% (inactive)
COc1ccc(CCNC(=O)c2nnc(CS(=O)(=O)c3ccccc3)o2)cc1OC | 1.25% (inactive)
CC(=O)c1ccc(NC(=O)C(C)OC(=O)c2ccc(NS(=O)(=O)c3ccc4[nH]c(=O)[nH]c4c3)cc2)cc1 (stereo unspecified) | 1.56% (inactive)
CCOc1cc(CNCCN(C)C)c(Cl)cc1OCC(=O)NCCc1ccccc1 | -2.91% (inactive)
Cc1csc(SCC(=O)N(c2ccccc2)C(C)C)n1 | -2.45% (inactive)
CC1C(=O)NC(=O)C1c1ccccc1 (stereo unspecified) | -1.12% (inactive)
Cc1ccc2cc(C)c(N3CCC(C)CC3)nc2c1 | 1.11% (inactive)
CC(CN1CCCCC1)c1ccccc1 (stereo unspecified) | -0.367% (inactive)
COCCN(C(=S)Nc1ccccc1OC)C1CCN(C(C)C)CC1 | 61.8% (active)
CC(C)(C)c1cc(=O)n2c(nc3ccccc32)[nH]1 | -2.22% (inactive)
Cc1ccc(C)c(C(=O)COC(=O)Cn2[nH]c(=O)c3ccccc3c2=O)c1 | -1.04% (inactive)
CN(CCO)S(=O)(=O)c1ccc2c(c1)C(=O)c1cc(S(=O)(=O)N(C)CCO)ccc1-2 | -0.349% (inactive)
Cn1cc(CCC(=O)N2CCCC(C(=O)c3ccc(C(C)(C)C)cc3)C2)cn1 (stereo unspecified) | -1.53% (inactive)
O=S(=O)(c1ccc(Cl)cc1)N1CCCN(c2ccc(C(F)(F)F)cn2)CC1 | -1.87% (inactive)
COc1ccc(-n2c(O)c(C=NCC(c3ccco3)N3CCCC3)c3ccccc3c2=O)cc1OC (stereo unspecified) | -2.24% (inactive)
COc1cc2ccccc2cc1C(=O)Nc1ccc(NC(=O)c2cccs2)cc1 | -1.38% (inactive)
Cc1cc(-n2cnc(-c3cn(C)nc3C)n2)no1 | -0.598% (inactive)
CN(C)c1ccc(CNC2C3CC4CC(C3)CC2C4)cc1 (stereo unspecified) | -1.31% (inactive)
CC(C)CCN1CCN=C1N(C)C | -2.49% (inactive)
C=C(C)CNC(=O)c1ccc(OC2CCN(C(=O)COC)CC2)cc1 | -0.166% (inactive)
Cc1ccccc1NC(=O)CCOc1ccccc1 | -0.379% (inactive)

SMILES | inhibition
CN(C)S(=O)(=O)c1ccc(N2CCCC2)c(C(=O)Nc2ccc(Br)cc2F)c1 | 0.123% (inactive)
COc1cc(C2C(C(=O)c3sc(C)nc3C)=C(O)C(=O)N2CCN(C)C)cc(OC)c1OC (stereo unspecified) | 0.746% (inactive)
O=C(O)C1C2C=CC(O2)C1C(=O)Nc1ccccn1 (stereo unspecified) | 0.325% (inactive)
Cc1onc(-c2c(F)cccc2Cl)c1C(=O)N(C)CC(=O)Nc1cccc(F)c1 | -1.86% (inactive)
Cc1ccc(C(=O)O)c(NC=O)c1OCc1ccccc1 | -0.888% (inactive)
Cc1ccccc1OCCC(=O)OCC(=O)NCCc1ccc(S(N)(=O)=O)cc1 | -0.918% (inactive)
O=C(Nc1ccc(C2CC2(Cl)Cl)cc1)c1cccc([N+](=O)[O-])c1 (stereo unspecified) | 8.41% (inactive)
O=C(NNS(=O)(=O)c1ccc(F)cc1)c1cnccn1 | -2.25% (inactive)
CCN(CC)CCN1C(=O)C2C(C(=O)Nc3ccc(Br)cc3)C3C=CC2(O3)C1C(=O)NC1CCCCC1 (stereo unspecified) | 0.206% (inactive)
CN(CCc1cn[nH]c1)C(=O)CC1C(=O)NCCN1Cc1cccc(Oc2ccccc2)c1 (stereo unspecified) | 0.0148% (inactive)
COc1ccc(CCN(C)C(=O)C23CC4CC(CC(Cl)(C4)C2)C3)cc1OC | -1.39% (inactive)
O=c1[nH]oc(O)c1-c1ncc(C(F)(F)F)cc1Cl | -0.466% (inactive)
CCCCn1c(N)c(N(CCOC)C(=O)c2oc3ccc(OC)cc3c2C)c(=O)[nH]c1=O | -1.98% (inactive)
O=C1COc2c1ccc(O)c2O | -0.377% (inactive)
CCOc1cc(/C=N/NC(=O)c2ccc(CSc3nncn3C)cc2)ccc1OCC(=O)N1CCOCC1 | -3.73% (inactive)
CCCCC(CC)CNCc1cccn1CCN1CCOCC1 (stereo unspecified) | 0.235% (inactive)
CCN(CC)C(=O)CS(=O)CC(=O)Nc1cc(OCCOC)c(Cl)cc1Cl (stereo unspecified) | -0.37% (inactive)
COC(=O)c1sc(C(F)(F)F)c(-c2ccccc2)c1S(=O)(=O)N(C)C | -1.85% (inactive)
COc1ccc(-c2cc(C(=O)N(C)CC(=O)Nc3ccccc3Cl)c3ccccc3n2)cc1OC | -0.623% (inactive)
CC1CN(C(=S)Nc2ccc(Br)cc2Cl)CC(C)O1 (stereo unspecified) | 0.196% (inactive)
CC(OC(=O)c1ccc(-n2cnnn2)cc1)C(=O)NCc1ccccc1 (stereo unspecified) | -0.615% (inactive)
CCOCCCNC(=O)C(NC(=O)CNC(=O)c1ccccc1)c1ccc(OC)cc1 (stereo unspecified) | -0.316% (inactive)
CCCCCc1nnc(NC(=O)c2ccc(=O)n(C)n2)s1 | 176% (active)

SMILES | inhibition
CC(C)c1cc(N=O)cc(C(C)C)c1O | -0.56% (inactive)
CN1/C(=c2/s/c(=C3/C(=O)N(c4ccccc4)NC3=Nc3ccccc3)n(C)c2=O)C(C)(C)c2ccccc21 | 0.46% (inactive)
C=CCOc1c2ccc(C(=O)N(CC)c3ccc(OC)cc3)cc2nn1C | -0.978% (inactive)
COc1cc(NC(=O)c2cccs2)ccc1NC(=O)c1ccccc1Cl | 52% (active)
Cn1c(=O)c2c(nc(N3CCOCC3)n2CCNC2=NCCC2)n(C)c1=O | 0.616% (inactive)
CC(=O)c1nc(N2C(=O)C3CC=C(C)CC3C2=O)sc1C (stereo unspecified) | -0.266% (inactive)
Cc1ccc(C(=O)NN(CCC#N)C2=NS(=O)(=O)c3ccccc32)cc1 | -0.552% (inactive)
C[C@@H]1C(c2ccc(F)cc2)=NN(c2ccc(Br)cc2)[C@H]1C(=O)N1CCOC1=O | -0.314% (inactive)
Cc1onc(-c2c(F)cccc2Cl)c1C(=O)OCC(=O)N1C(C)CCCC1C (stereo unspecified) | -0.828% (inactive)
COc1ccccc1CNC(=O)CNC(=O)c1cn(-c2ccccc2OC)c(=O)c2ccccc12 | -0.592% (inactive)
C=CCN1C(=O)C(O)(CC(=O)c2ccccn2)c2ccccc21 (stereo unspecified) | 0.0287% (inactive)
NS(=O)(=O)c1ccc(CCNC(=O)c2ccc(Cl)c(S(=O)(=O)N3CCCCCC3)c2)cc1 | -0.205% (inactive)
O=C(Nc1ccc(F)c([N+](=O)[O-])c1)C1CCCO1 (stereo unspecified) | 0.3% (inactive)
COc1ccc(/C=N/N=C/c2c[nH]c(=O)c(C#N)c2Nc2ccccc2)cc1 | -5.96% (inactive)
Cc1ccccc1N1C(=O)C2ON(c3ccccc3)C(c3ccncc3)C2C1=O (stereo unspecified) | -1.2% (inactive)
COC(=O)c1sc(N2CCN(Cc3ccccc3)CC2)nc1N | -1.78% (inactive)
Cc1cccc(OCCNC(=S)NC(=O)c2cccnc2)c1 | -1.24% (inactive)
C=CC(COCc1ccccc1)N(Cc1ccccc1)S(=O)(=O)c1ccccc1Br (stereo unspecified) | 0.0215% (inactive)
CN1CCN(CC(O)COCc2ccc3c(c2)OCO3)CC1 (stereo unspecified) | 0.909% (inactive)
CCn1c(SCCC(C)C)nnc1-c1c[nH]c2ccccc12 | 0.439% (inactive)
O=C1CSc2ccc(S(=O)(=O)NCc3ccccc3)cc2N1 | -0.383% (inactive)
COc1ccccc1NC(=S)N1CCN(C(c2ccccc2)c2ccccc2)CC1 | 0.312% (inactive)
